Test results reported in ChEMBL document CHEMBL4184183, “Novel sulfenamides and sulfonamides based on pyridazinone and pyridazine scaffolds as CB1 receptor ligand antagonists” (Bioorg Med Chem, 2018).
Activity calls are given as the source filed them. The calls are words filed in the database; no cut-off is given here.

How the values were obtained:
[1] = molecular target: T1, Cannabinoid receptor 1 (Homo sapiens, UniProt P21554); test: Displacement of [3H]CP,55-940 from recombinant human CB1 receptor expressed in HEK293 EBNA cell membranes after 90 mins by microbeta scintillation counting method
T1 sequence (P21554 whole entry): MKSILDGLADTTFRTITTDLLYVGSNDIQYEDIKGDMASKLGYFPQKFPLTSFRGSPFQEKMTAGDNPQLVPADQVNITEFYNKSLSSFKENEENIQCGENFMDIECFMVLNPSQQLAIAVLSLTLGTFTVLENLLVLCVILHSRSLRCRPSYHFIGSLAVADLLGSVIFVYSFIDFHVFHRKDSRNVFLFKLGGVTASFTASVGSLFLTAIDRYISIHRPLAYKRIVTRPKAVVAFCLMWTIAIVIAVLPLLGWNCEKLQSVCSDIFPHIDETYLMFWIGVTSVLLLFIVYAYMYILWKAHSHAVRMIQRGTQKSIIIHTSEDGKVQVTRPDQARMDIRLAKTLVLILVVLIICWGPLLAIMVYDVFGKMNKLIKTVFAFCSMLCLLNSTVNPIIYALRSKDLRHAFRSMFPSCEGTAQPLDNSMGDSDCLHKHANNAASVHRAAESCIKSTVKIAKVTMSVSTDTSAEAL

[2] = molecular target: T2, Cannabinoid receptor 2 (Homo sapiens, UniProt P34972); test: Displacement of [3H]CP,55-940 from recombinant human CB2 receptor expressed in HEK293 EBNA cell membranes at 40 uM after 90 mins by microbeta scintillation counting method relative to control
T2 sequence (P34972 whole entry): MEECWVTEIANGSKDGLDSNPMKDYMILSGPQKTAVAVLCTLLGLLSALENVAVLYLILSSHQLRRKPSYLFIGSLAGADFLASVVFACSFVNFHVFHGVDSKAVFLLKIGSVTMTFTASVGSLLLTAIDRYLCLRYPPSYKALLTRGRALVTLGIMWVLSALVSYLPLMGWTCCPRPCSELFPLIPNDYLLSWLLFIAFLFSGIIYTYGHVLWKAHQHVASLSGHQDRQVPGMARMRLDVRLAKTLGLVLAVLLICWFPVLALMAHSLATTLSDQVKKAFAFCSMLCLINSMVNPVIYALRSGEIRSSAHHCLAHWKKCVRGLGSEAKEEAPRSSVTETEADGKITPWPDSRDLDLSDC
In short: (§1)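 Competition binding with [³H]-CP55,940 on human CB₁R or CB₂R transfected into HEK293 EBNA cells; each compound screened once at 40 µM for percent displacement of radioligand.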

[3] = molecular target: T1, Cannabinoid receptor 1; test: Displacement of [3H]CP,55-940 from recombinant human CB1 receptor expressed in HEK293 EBNA cell membranes at 40 uM after 90 mins by microbeta scintillation counting method relative to control; in short: as §1
[4] = molecular target: T2, Cannabinoid receptor 2; test: Displacement of [3H]CP,55-940 from recombinant human CB2 receptor expressed in HEK293 EBNA cell membranes after 90 mins by microbeta scintillation counting method
[5] = molecular target: T1, Cannabinoid receptor 1; test: Antagonist activity at human CB1 receptor expressed in CHO cell membranes assessed as reduction in GTPgammaS binding after 30 mins by microbeta counting method; format: functional, cell-based
[6] = tested on: Mus musculus; test: Analgesic effect in mouse assessed as elevation in latency response at 2.5 mg/kg measured after 5 mins by hot plate test; format: functional, organism-based
In short: (§2)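 Hot-plate test in mice, read as latency to respond to the painful stimulus. Test agent at 2.5 mg/kg was given alone or with the cannabinoid agonist Δ9-THC at 5 mg/kg. […] 7-9 mice per group; means SEM; one-way ANOVA with Student-Newman-Keuls test.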

[7] = tested on: Mus musculus; test: Reversal of delta9-THC-induced analgesic effect in mouse assessed as reduction in delta9-THC-induced elevation in latency response at 2.5 mg/kg measured after 5 mins by hot plate test; format: organism-based; conditions: in vivo; in short: as §2
[8] = tested on: Mus musculus; test: Analgesic effect in mouse assessed as elevation in latency response at 1 mg/kg measured after 5 mins by hot plate test; format: functional, organism-based

Ki [1]	Ki [4]	Structure (SMILES)	Ki ([1]; read-out: Ki) [nM]	inhibition [2]	inhibition [3]	Ki ([4]; read-out: Ki) [nM]	IC50 [5] [nM]	Activity [6]	Activity [7]	Activity [8]
–	–	Cc1ccc(-c2cc(S(=O)(=O)NC3CC4CCC3(C)C4(C)C)nnc2-c2ccc(C)cc2)cc1 (centres undefined)	1290	< 70%	> 70%	> 40000	–	–	–	–
–	–	Cc1ccc(-c2cc(S(=O)(=O)NC3CCCCCC3)nnc2-c2ccc(C)cc2)cc1	800	< 70%	> 70%	> 40000	–	–	–	–
–	–	Cc1ccc(-c2cc(SNC3C4(C)CCC(C4)C3(C)C)nnc2-c2ccc(C)cc2)cc1 (centres undefined)	247	< 70%	> 70%	> 40000	–	–	–	–
–	–	Cc1ccc(Cn2nc(-c3ccc(C)cc3)cc(SNC3CCCCCC3)c2=O)cc1	> 40000	inactive	inactive	> 40000	–	–	–	–
–	–	Cc1ccc(-c2cc(S(=O)(=O)NC3CC4CC(C3C)C4(C)C)nnc2-c2ccc(C)cc2)cc1 (centres undefined)	73.2	< 70%	> 70%	> 40000	550	–	–	–
–	–	Cc1ccc(-c2cc(S(=O)(=O)NCC3CCC4CC3C4(C)C)nnc2-c2ccc(C)cc2)cc1 (centres undefined)	> 10000	< 70%	> 70%	> 40000	–	–	–	–
–	–	Cc1ccc(-c2cc(SNCC3CCC4CC3C4(C)C)nnc2-c2ccc(C)cc2)cc1 (centres undefined)	1250	< 70%	> 70%	> 40000	–	–	–	–
–	–	Cc1ccc(-c2cc(SNC3CC4CC(C3C)C4(C)C)nnc2-c2ccc(C)cc2)cc1 (centres undefined)	75.5	< 70%	> 70%	> 40000	182	inactive	–	–
–	–	Cc1ccc(Cn2nc(-c3ccc(C)cc3)cc(S(=O)(=O)NC3CCCCCC3)c2=O)cc1	1190	< 70%	> 70%	2550	–	–	Toxic	–
–	–	Cc1ccc(-c2cc(S(=O)(=O)NC3CC(C)CCC3C(C)C)nnc2-c2ccc(C)cc2)cc1 (centres undefined)	> 10000	< 70%	> 70%	> 40000	–	–	–	–
–	–	Cc1ccc(-c2cc(SNC3CC(C)CCC3C(C)C)nnc2-c2ccc(C)cc2)cc1 (centres undefined)	708	< 70%	> 70%	> 40000	–	–	–	–
–	–	Cc1c(C(=O)NN2CCCCC2)nn(-c2ccc(Cl)cc2Cl)c1-c1ccc(Cl)cc1	–	–	–	–	–	–	–	inactive
–	–	Cc1ccc(-c2cc(SNCC34CC5CC(CC(C5)C3)C4)nnc2-c2ccc(C)cc2)cc1	857	< 70%	> 70%	> 40000	–	–	–	–
–	–	Cc1ccc(-c2cc(S(=O)(=O)NC3CCCC3)nnc2-c2ccc(C)cc2)cc1	1460	< 70%	> 70%	> 40000	–	–	–	–
–	–	Cc1ccc(-c2cc(SNC3CCCCCC3)nnc2-c2ccc(C)cc2)cc1	609	< 70%	> 70%	> 40000	–	–	–	–
–	–	Cc1ccc(-c2cc(SNC3CC4CCC3(C)C4(C)C)nnc2-c2ccc(C)cc2)cc1 (centres undefined)	44.6	< 70%	> 70%	> 40000	249	–	–	–
–	–	Cc1ccc(-c2cc(S(=O)(=O)NC3CCCCC3)nnc2-c2ccc(C)cc2)cc1	3600	< 70%	> 70%	> 40000	–	–	–	–
–	–	Cc1ccc(-c2cc(SNCCN3CCOCC3)nnc2-c2ccc(C)cc2)cc1	–	< 70%	> 70%	> 40000	–	–	–	–
–	–	Cc1ccc(-c2cc(SNC3CCCC3)nnc2-c2ccc(C)cc2)cc1	724	< 70%	> 70%	> 40000	–	–	–	–
Nd(Insoluble)	Nd(Insoluble)	Cc1ccc(-c2cc(SNC3CCCCC3)nnc2-c2ccc(C)cc2)cc1	–	–	–	–	–	–	–	–
